ChEMBL document CHEMBL1124436, “Benzofurans as mechanism-based inhibitors of dopamine beta-hydroxylase” (J Med Chem, 1989)

Experiments:
[1] = biological target: T1, Dopamine beta-hydroxylase (Bos taurus, UniProt P15101); assay: Compound was evaluated for the ability to bind to dopamine beta-hydroxylase of bovine
T1 sequence (P15101 whole entry): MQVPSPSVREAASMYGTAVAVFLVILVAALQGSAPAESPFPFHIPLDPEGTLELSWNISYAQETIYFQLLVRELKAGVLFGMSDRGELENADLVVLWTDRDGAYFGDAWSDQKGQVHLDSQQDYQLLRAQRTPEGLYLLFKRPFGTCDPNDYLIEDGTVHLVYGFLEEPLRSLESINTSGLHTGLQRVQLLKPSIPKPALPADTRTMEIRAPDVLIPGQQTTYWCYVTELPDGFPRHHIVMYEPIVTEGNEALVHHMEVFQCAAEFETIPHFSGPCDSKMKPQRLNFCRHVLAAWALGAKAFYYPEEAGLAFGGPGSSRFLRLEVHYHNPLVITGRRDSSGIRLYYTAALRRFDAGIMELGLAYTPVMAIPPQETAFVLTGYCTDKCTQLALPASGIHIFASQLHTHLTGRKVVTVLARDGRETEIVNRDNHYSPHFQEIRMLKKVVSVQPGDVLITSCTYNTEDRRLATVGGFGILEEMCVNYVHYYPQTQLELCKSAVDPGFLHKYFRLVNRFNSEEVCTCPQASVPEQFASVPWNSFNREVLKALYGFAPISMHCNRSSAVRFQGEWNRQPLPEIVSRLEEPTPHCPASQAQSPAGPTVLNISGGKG
How it was run: (§1)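 Purified bovine DβH (20-40 μg) was preincubated at 25 °C with varied inhibitor in 100 mM Mes/100 mM NaOAc, pH 5.0, with 0-3% DMF, 0.5 mg/mL catalase and 12 mM ascorbate. Timed aliquots went into assay mix at 37 °C, pH 5.5, with 30 mM tyramine and 12 mM ascorbate, and O2 uptake was read. Apparent kinact came from ln(activity) versus time; 1/kinact versus 1/[I] replots gave kinact and Ki.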

[2] = biological target: T2, Dopamine beta-hydroxylase (Bos taurus) (UniProt P15101); assay: Inactivation constant of compound was determined by using bovine dopamine beta-hydroxylase; how it was run: as §1
T2 sequence (whole entry): T1 sequence (P15101 whole entry)

[3] = (§2) Partition ratio was determined by quantitating amount of compound consumed after complete inactivation of a known amount of dopamine beta-hydroxylase.
How it was run: (§3)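 Bovine DβH (15-20 μg) was fully inactivated at 25 °C with inhibitor in 125 mM Mes/125 mM NaOAc, pH 5.5, with 0.5 mg/mL catalase and 12 mM ascorbate. Inhibitor consumed was quantified by C18 HPLC (water-acetonitrile) with UV detection at each inhibitor's maximum. Controls without enzyme were run. Partition ratio is turnover/inactivation.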

[4] = Ratio of inactivation constant (Kinact) and inhibitory constant (Ki); how it was run: as §1
[5] = biological target: T2, Dopamine beta-hydroxylase (Bos taurus); assay: as §2; how it was run: as §3

| SMILES | Ki [1] [µM] | K inact [2] [min⁻¹] | Partition ratio [3] | Ratio [4] | Partition ratio [5] |
| --- | --- | --- | --- | --- | --- |
| Oc1cccc2ccoc12 | 3200 | 0.25 | 35 | – | – |
| C=Cc1ccc(O)cc1 [4-VINYLPHENOL] | 700 | 0.025 | 730 | – | – |
| Oc1ccc2ccoc2c1 | 40 | 0.23 | 27 | 5750 | – |
| C#CC(CN)c1ccc(O)cc1 (stereo not given) | – | – | – | 3230 | – |
| NCC=C1SCCS1 | 5 | 0.15 | – | 30000 | – |
| C/C=C/c1ccc(O)cc1 | > 20000 | – | – | – | 680 |
| C=C(CN)c1ccc(O)cc1 | – | – | – | 1560 | – |
| Oc1ccc2occc2c1 | 1900 | 0.23 | 8 | – | – |
